Results on three molecules are retold here after ChEMBL document CHEMBL3526028 (Drug Metab Dispos, 2013).

Data set [1] concerns Mus musculus. Nature of the data set: Brain efflux index in wild type mouse assessed as transport of compound from ipsilateral cerebrum to the circulating blood across the blood-brain barrier at 10 nCi/ml, intracerebral microinjection after 30 mins. The class given is ADME, organism-based. The settings on record: other, 0.5 h. The method, boiled down:
(§1)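 Intracerebral microinjection under ip ketamine (100 mg/kg)/xylazine (10 mg/kg). Stereotaxic needle at 3.8 mm lateral to bregma, 2.5 mm deep, into S2 cortex. 0.2 µL [3H]-drug (10 nCi/ml) with [14C]-carboxyl-inulin (10 nCi/ml) in ECF buffer pH 7.4 given over 2 min. Ipsilateral cerebrum taken at set times, homogenised in 5% BSA and counted by scintillation. Retained/injected ratio normalised to inulin; n=3-4.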

Data set [2] deals with Brain. Briefly: Ratio of efflux clearance to clearance in brain measured in mouse at 0.3 uCi/ml by in vitro brain slice uptake technique. The class given is ADME, tissue-based.
Data set [3] is described as follows: Drug uptake in mouse cerebrum.
For data set [4], the system named is Mus musculus. Nature of the data set: Brain efflux index in wild type mouse assessed as transport of compound from ipsilateral cerebrum to the circulating blood across the blood-brain barrier at 10 nCi/ml, intracerebral microinjection after 30 mins in presence 100 mM probenecid OAT inhibitor relative to wild type. The settings on record: other, 0.5 h.
For data set [5], the system named is Mus musculus. Briefly: Brain efflux index in wild-type mouse assessed as transport of compound from ipsilateral cerebrum to the circulating blood across the blood-brain barrier at 10 nCi/ml, intracerebral microinjection after 30 mins in presence 100 mM benzylpenicillin OAT inhibitor. The following applies: other, 0.5 h.
Data set [6] concerns Mus musculus. Nature of the data set: Brain efflux index in Bcrp1 deficient mouse assessed as transport of compound from ipsilateral cerebrum to the circulating blood across the blood-brain barrier at 10 nCi/ml, intracerebral microinjection after 30 mins. The data set is classed as ADME, organism-based. The following applies: other, 0.5 h. The method, boiled down: as §1
Data set [7] is described as follows: Drug uptake in mouse brain ipsilateral cerebrum assessed as radiolabelled compound after 30 mins at 0.1 uM, intracerebral microinjection. The settings on record: in vivo, other, 0.5 h. The data set is classed as ADME, tissue-based. The method, boiled down: (§2)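 Male C57BL/6 wild-type mice under ketamine 100 mg/kg plus xylazine 10 mg/kg i.p., on a stereotaxic frame. 0.2 µL was injected over 2 min into the S2 cortex, 3.8 mm lateral to bregma and 2.5 mm deep. Injectate: [3H]-drug plus [14C]-carboxyl-inulin, 10 nCi/ml each, in ECF buffer pH 7.4. Needle held 4 min. Ipsilateral cerebrum harvested at 30 min and counted by scintillation. Retention normalized to inulin. n=3-4.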

Data set [8] can be described thus: Elimination half life in mouse brain at 10 nCi/ml, icv. The data set is classed as ADME, organism-based. The following applies: icv or intrathecal, read-out: beta t1/2 (converted). The essentials: (§3)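 Intracerebral microinjection into the S2 cortex of anaesthetized mice, 0.2 µL of [3H]-drug (10 nCi/ml) with [14C]-carboxyl-inulin in ECF buffer. Ipsilateral cerebrum radioactivity was followed over time, up to 60 min for methotrexate. Elimination rate constant keff came from regression of percent remaining versus time, and half-life from keff. n=3-4.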

Data set [9] is described as follows: Drug uptake in mouse brain ipsilateral cerebrum assessed as radiolabelled compound after 30 mins at 0.1 uM, intracerebral microinjection in presence 100 mM benzylpenicillin OAT inhibitor. The settings on record: in vivo, other, 0.5 h. The class given is ADME, tissue-based. The essentials: as §2
For data set [10], the system named is Mus musculus. Nature of the data set: Brain efflux index in Mrp2 deficient mouse assessed as transport of compound from ipsilateral cerebrum to the circulating blood across the blood-brain barrier at 10 nCi/ml, intracerebral microinjection after 60 mins. The class given is ADME, organism-based. The settings on record: other, 1 h. The method, boiled down:
as §1

Data set [11] relates to Mus musculus. Nature of the data set: Brain efflux index in wild type mouse assessed as transport of compound from ipsilateral cerebrum to the circulating blood across the blood-brain barrier at 10 nCi/ml, intracerebral microinjection after 30 mins in presence 100 mM benzylpenicillin OAT inhibitor relative to wild type. The following applies: other, 0.5 h.
Data set [12] relates to Mus musculus. Briefly: Brain efflux index in wild-type mouse assessed as transport of compound from ipsilateral cerebrum to the circulating blood across the blood-brain barrier at 10 nCi/ml, intracerebral microinjection after 30 mins in presence 100 mM probenecid OAT inhibitor. The settings on record: other, 0.5 h.
Data set [13] in a line: Elimination rate constant mouse brain at 10 nCi/ml.
Data set [14] relates to Brain. Nature of the data set: Efflux clearance mouse brain measured per gm of tissue at 0.3 uCi/ml by in vitro brain slice uptake technique. The data set is classed as ADME.
The nature of data set [15]: Drug uptake in mouse brain ipsilateral cerebrum assessed as radiolabelled compound after 30 mins at 0.1 uM, intracerebral microinjection in presence 100 mM probenecid OAT inhibitor. The class given is ADME, tissue-based. The settings on record: in vivo, other, 0.5 h. The essentials: as §2
The test system of data set [16] is Mus musculus. Nature of the data set: Brain efflux index in Bcrp1 deficient mouse assessed as transport of compound from ipsilateral cerebrum to the circulating blood across the blood-brain barrier at 10 nCi/ml, intracerebral microinjection after 30 mins relative to wild type. The following applies: other, 0.5 h. The data set is classed as ADME, organism-based. The method, boiled down: as §1

Data set [17] has as its system Mus musculus. Briefly: Brain efflux index in Mrp2 deficient mouse assessed as transport of compound from ipsilateral cerebrum to the circulating blood across the blood-brain barrier at 10 nCi/ml, intracerebral microinjection after 30 mins relative to wild type. The following applies: other, 0.5 h.
The test system of data set [18] is Mus musculus. Briefly: Brain efflux index in wild-type mouse assessed as transport of compound from ipsilateral cerebrum to the circulating blood across the blood-brain barrier at 10 nCi/ml, intracerebral microinjection after 30 mins in presence of 50 mM unlabelled compound. The following applies: other, 0.5 h.
In data set [19] the test system is Mus musculus. Briefly: Brain efflux index in wild-type mouse assessed as transport of compound from ipsilateral cerebrum to the circulating blood across the blood-brain barrier at 10 nCi/ml, intracerebral microinjection after 30 mins in presence of 1 mM unlabelled compound. The settings on record: other, 0.5 h.
Data set [20] has as its system Mus musculus. Briefly: Brain efflux index in wild type mouse assessed as transport of compound from ipsilateral cerebrum to the circulating blood across the blood-brain barrier at 10 nCi/ml, intracerebral microinjection after 30 mins in presence of 1 mM unlabelled compound relative to wild type. The following applies: other, 0.5 h.
Data set [21] can be described thus: Drug uptake in mouse brain ipsilateral cerebrum assessed as radiolabelled compound after 30 mins at 0.1 uM, intracerebral microinjection in presence of 1 mM unlabelled compound. The class given is ADME, tissue-based. The settings on record: in vivo, other, 0.5 h. The essentials:
as §2

The subject of data set [22] is Mus musculus. Nature of the data set: Brain efflux index in wild type mouse assessed as transport of compound from ipsilateral cerebrum to the circulating blood across the blood-brain barrier at 10 nCi/ml, intracerebral microinjection after 30 mins in presence of 50 mM unlabelled compound relative to wild type. The settings on record: other, 0.5 h.
A short description of data set [23]: Drug uptake in mouse brain ipsilateral cerebrum assessed as radiolabelled compound after 30 mins at 0.1 uM, intracerebral microinjection in presence of 50 mM unlabelled compound. The settings on record: in vivo, other, 0.5 h. The class given is ADME, tissue-based. The essentials: as §2
The subject of data set [24] is Brain. Briefly: Elimination half life in mouse brain. The class given is ADME, tissue-based. The settings on record: in vivo. The method, boiled down:
as §3

For `CN(Cc1cnc2nc(N)nc(N)c2n1)c1ccc(C(=O)N[C@@H](CCC(=O)O)C(=O)O)cc1` [METHOTREXATE], the BEI with Mus musculus [1] is on record as 63.8%; in the data set with Mus musculus [4], 37.9%; in the data set on Mus musculus [5], 13.7%; in the data set with Mus musculus [6], 46.4%; with Mus musculus [10], 57.2%; in the data set with Mus musculus [11] it was 21.4%. The BEI in the data set with Mus musculus [12] turned out to be 24.2%; in the data set with Mus musculus [16], 72.7%; in the data set with Mus musculus [17], 90%. The Ratio in the data set with Brain [2] is recorded as 0.05. Further, the Drug uptake is 3.2% in [3], 36.2% in [7], 90% in data set [9] and 75.8% in data set [15]. In addition, in data set [8], the half-life is 28.8 min. The molecule further had a k el in data set [13] of 0.000397 s⁻¹. This molecule also displayed a CL in the data set on Brain [14] of 20.23 µL/min/g.
In the case of `Nc1nc2[nH]cc(CCc3ccc(C(=O)N[C@@H](CCC(=O)O)C(=O)O)cc3)c2c(=O)[nH]1` [PEMETREXED], the BEI in the data set with Mus musculus [1] was found to be 48.9%; in the data set with Mus musculus [18], 4.3%; in the data set with Mus musculus [4], 56.5%; in the data set on Mus musculus [5], 12.2%; with Mus musculus [19], 28.3%; with Mus musculus [20], 57.8%. In addition, the BEI in the data set with Mus musculus [6] came to 43.9%; in the data set with Mus musculus [10], 58.3%; with Mus musculus [22], 8.8%; in the data set on Mus musculus [11], 25%; in the data set on Mus musculus [12], 27.6%; in the data set on Mus musculus [16] it was 89.7%. Also, the Drug uptake in data set [21] is given as 71.7%; in [7] it was 51.1%; in data set [9], 90%; in data set [15], 72.4%; in data set [23] it was 95.7%. Moreover, in [8], the half-life was 39 min. Further, the k el in data set [13] was 0.000297 s⁻¹. In addition, the CL in the data set on Brain [14] was 11.04 µL/min/g.
`CCCC(CCC)C(=O)O` [VALPROIC ACID]: the “beta t1/2” value with Brain [24] came out at 2 min.
